We go through 14 molecules from PubChem BioAssay.

The source made the active and inactive calls.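 Rule for the calls, unless noted: active = viability at or under a set limit in both replicates, limit being median viability minus 3 SD (cut at about 48% in these data, passing the limit was not always enough); inconclusive = at or under the limit in just one replicate; inactive = at or above the limit in both replicates.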

The nature of experiment [1]: reducers of endogenous Her2 protein level, primary screen, SKBR3 breast tumor cells, AlphaScreen, ATP viability (AID 461;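 active = Her2 level under about 52% in both replicate screens, with viability over 70% of control, limit read from the data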;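 for Her2 level: lower value means less Her2 protein in the cells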;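 for viability: percent of carrier control wells set as 100% viability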). To be noted: 18-24 h, measured here: SKBR3 viability, ATP luminescence, at 10 µM. Background: In Alpha technology, singlet oxygen from a donor bead excites a nearby acceptor bead.
Experiment [2] has as its target Receptor tyrosine-protein kinase erbB-2 (Homo sapiens) (UniProt P04626). Described as above. To be noted: 18-24 h, at 10 µM, stronger effect = lower value.
A short description of experiment [3]: SK-BR-3 cell growth inhibitors, pilot screen, 24 h, human (AID 572;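 active = viability at or below 10% of carrier control in both of two separate runs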;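 note: compound exposure lasted between 18 and 24 h rather than exactly 24 h; 100% = carrier-treated control wells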). The settings on record: SK-BR-3 viability, CellTiter-Glo luminescence, at 10 µM, stronger effect = lower value. In general terms: Cellular ATP, detected with luciferase, serves as a proxy for viable cell number.
A short description of experiment [4]: HUVEC growth inhibition – cell-based, human, primary screen (AID 575;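 active = viability at or below 30% in both replicate assays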;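 note: 100% = median of untreated cell wells with 0.1% DMSO on each plate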). The settings on record: HUVEC proliferation, CellTiter-Glo luminescence, 72 h; at 10 µM; stronger effect = lower value. The method, boiled down:
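material = primary HUVEC, no more than 12 passages | input = 1250 cells per well | controls = vehicle and MePR control wells | measured by = CTG luminescence | times = 72 h compound incubation | format = collagen-coated 384-well format | read-out = % viability vs DMSO wells | doses = single 10 µM dose, 0.1% DMSO, from 5x medium stock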

Experiment [5] can be described thus: growth inhibitors of H69AR lung tumor, primary screen, human, duplicate replicates (AID 580).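 Note: 100% = mean luminescence of untreated wells and 0% = no signal.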 The settings on record: H69AR lung tumor cells viability, ATP luminescence, 72 h; at 10 µM; stronger effect = lower value.
Experiment [6] can be described thus: reversal of MRP1-mediated doxorubicin resistance, pilot screen, H69AR cells, doxorubicin co-treatment (AID 601;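 active = viability loss from added drug above about 55%, and viability with drug at most 40%, in both replicates, limit read from the data, passing the limit was not always enough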). To be noted: CellTiter-Glo, 72 h, at 10 µM; for differential viability (reversal): stronger effect = higher value.
The nature of experiment [7]: 384-well plate pilot, post-Golgi transport modulator project, inhibition of yeast transport mutant growth (AID 636; in the data active = inhibition above about 31%). To be noted: absorbance 615 nm, about 18 h, stronger effect = higher value.
Experiment [8] in a line: growth suppression of yeast trafficking mutant, preliminary HTS, modulators of trafficking downstream of Golgi apparatus project, 1536-format plate, OD 615 nm (AID 637; in the data active = inhibition above about 30%). To be noted: yeast transport mutant growth, absorbance 615 nm, 18 h; stronger effect = higher value.
[9] abbreviates: H69AR cells + 2 uM doxorubicin, measured here: viability with 2 uM doxorubicin, stronger effect = lower value.
Setting [10] is: H69AR cells, compound alone cytotoxicity.

Sequence of Receptor tyrosine-protein kinase erbB-2 (Homo sapiens) (P04626 whole entry, looked up): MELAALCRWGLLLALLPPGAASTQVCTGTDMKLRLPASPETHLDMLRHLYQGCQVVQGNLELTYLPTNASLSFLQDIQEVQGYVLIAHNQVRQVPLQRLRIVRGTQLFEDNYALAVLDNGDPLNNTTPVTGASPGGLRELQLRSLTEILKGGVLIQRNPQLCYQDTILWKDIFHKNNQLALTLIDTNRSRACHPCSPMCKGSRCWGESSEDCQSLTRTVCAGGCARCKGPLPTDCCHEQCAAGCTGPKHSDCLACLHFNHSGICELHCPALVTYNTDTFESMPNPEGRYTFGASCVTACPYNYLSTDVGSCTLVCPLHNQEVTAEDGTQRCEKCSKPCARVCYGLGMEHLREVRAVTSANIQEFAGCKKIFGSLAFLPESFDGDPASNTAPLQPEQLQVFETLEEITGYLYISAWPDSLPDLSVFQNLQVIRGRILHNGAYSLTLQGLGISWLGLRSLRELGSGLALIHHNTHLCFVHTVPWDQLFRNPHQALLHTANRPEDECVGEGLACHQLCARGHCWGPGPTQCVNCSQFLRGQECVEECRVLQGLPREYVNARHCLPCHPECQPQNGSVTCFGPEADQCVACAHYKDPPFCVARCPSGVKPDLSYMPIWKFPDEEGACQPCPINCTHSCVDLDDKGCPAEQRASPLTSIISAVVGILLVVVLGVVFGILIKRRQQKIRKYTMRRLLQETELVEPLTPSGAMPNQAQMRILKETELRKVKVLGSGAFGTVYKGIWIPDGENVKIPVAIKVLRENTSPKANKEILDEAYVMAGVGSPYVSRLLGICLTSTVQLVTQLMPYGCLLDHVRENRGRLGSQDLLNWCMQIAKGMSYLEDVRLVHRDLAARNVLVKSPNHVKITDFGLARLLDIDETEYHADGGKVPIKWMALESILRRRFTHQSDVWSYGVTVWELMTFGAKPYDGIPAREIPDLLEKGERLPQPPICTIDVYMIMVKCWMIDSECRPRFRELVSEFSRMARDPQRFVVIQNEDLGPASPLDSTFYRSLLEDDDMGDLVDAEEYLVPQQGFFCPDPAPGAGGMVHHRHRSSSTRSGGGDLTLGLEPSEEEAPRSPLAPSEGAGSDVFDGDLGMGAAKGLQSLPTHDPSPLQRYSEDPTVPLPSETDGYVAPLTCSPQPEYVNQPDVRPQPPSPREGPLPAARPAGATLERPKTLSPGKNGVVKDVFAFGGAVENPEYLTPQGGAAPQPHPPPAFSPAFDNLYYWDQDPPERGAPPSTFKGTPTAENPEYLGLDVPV

Regarding `CCCCCC(=O)N1CC2(CC)CN(C(=O)CCCCC)CC(CC)(C1)C2=O`, the viability in experiment [1] was 89%; in experiment [3] it was 89% (inactive); in experiment [4], 91.7% (inactive); in experiment [5] it was 83.3% (inactive); in experiment [6] (setting [9]), 89.7%; in experiment [6] (setting [10]), 83.3%. In experiment [2], the Her2 level was 124% (inactive). Moreover, the differential viability (reversal) in experiment [6] (H69AR cells + 2 uM doxorubicin) is -6.35% (inactive). Also, the results for the inhibition in experiment [7] and in experiment [8] were 0.51% (inactive) and -7.33% (inactive), respectively.

As for `CC(C)CNC(=O)C1CC(=O)OC12CCCCC2` (stereo not given), the viability is 100% in experiment [1]; 100% (inactive) in experiment [3]; 112% (inactive) in experiment [4]; 113% (inactive) in experiment [5]; 90.5% in experiment [6] (setting [9]); 113% in experiment [6] (setting [10]). The Her2 level in experiment [2] was 95% (inactive). The differential viability (reversal) in experiment [6] (H69AR cells + 2 uM doxorubicin) was 22.3% (inactive). Also, the inhibition in experiment [7] was -8.11% (inactive); in experiment [8] it was 4.92% (inactive).

Turning to `Cn1c(=O)c2c(nc(CN3CCOCC3)n2CC(O)CO)n(C)c1=O` (stereo not given), the viability is 111% in experiment [1]; 111% (inactive) in experiment [3]; 104% (inactive) in experiment [4]; 86.2% (inactive) in experiment [5]; 91.1% in experiment [6] (setting [9]); 86.2% in experiment [6] (setting [10]). Moreover, in experiment [2], the Her2 level was 107% (inactive). The differential viability (reversal) in experiment [6] (H69AR cells + 2 uM doxorubicin) was -4.93% (inactive). Moreover, the inhibition in experiment [7] is -3.9% (inactive); in experiment [8], 2.46% (inactive).

For the molecule `Cc1ccc(C(=O)NCc2ccc3c(c2)OCO3)cc1S(=O)(=O)N1CCCCC1`, the viability was 91.5% in experiment [1]; 91.5% (inactive) in experiment [3]; 96.6% (inactive) in experiment [4]; 96.2% (inactive) in experiment [5]; 98.5% in experiment [6] (setting [9]); 96.2% in experiment [6] (setting [10]). Moreover, the Her2 level in experiment [2] was 100% (inactive). In experiment [6] (H69AR cells + 2 uM doxorubicin), the differential viability (reversal) was -2.33% (inactive). For the same molecule, the inhibition in experiment [7] was -3.2% (inactive); in experiment [8], -7.14% (inactive).

Consider `O=C(/C=C1\NC2(CCCC2)Cc2ccccc21)N1CCOCC1`, for which the viability is 101% in experiment [1]; 101% (inactive) in experiment [3]; 98.2% (inactive) in experiment [4]; 102% (inactive) in experiment [5]; 85% in experiment [6] (setting [9]); 102% in experiment [6] (setting [10]). In experiment [2], the Her2 level was 85% (inactive). Moreover, in experiment [6] (H69AR cells + 2 uM doxorubicin), the differential viability (reversal) is 17.3% (inactive). In addition, the inhibition was -7.12% (inactive) in experiment [7] and -3.49% (inactive) in experiment [8].

For the molecule `COCCCn1c(SCC(=O)Nc2cccc(C)n2)nnc1-c1ccco1`, the viability in experiment [1] was 95%; in experiment [3] it was 95% (inactive); in experiment [4] it was 106% (inactive); in experiment [5], 98.5% (inactive); in experiment [6] (setting [9]), 85.6%; in experiment [6] (setting [10]), 98.5%. Further, the Her2 level in experiment [2] is 82.5% (inactive). Besides, the differential viability (reversal) in experiment [6] (H69AR cells + 2 uM doxorubicin) is 12.9% (inactive). The results for the inhibition in experiment [7] and in experiment [8] were -3.6% (inactive) and -2.95% (inactive), respectively.

For `Cc1c(NC(=O)CN2c3cccc4cccc(c34)S2(=O)=O)c(=O)n(-c2ccccc2)n1C`, the viability is 122% in experiment [1]; 122% (inactive) in experiment [3]; 82.6% (inactive) in experiment [4]; 102% (inactive) in experiment [5]; 82.5% in experiment [6] (setting [9]); 102% in experiment [6] (setting [10]). For the same molecule, the Her2 level in experiment [2] is 93% (inactive). Moreover, the differential viability (reversal) in experiment [6] (H69AR cells + 2 uM doxorubicin) is 19.1% (inactive). The values for the inhibition in experiment [7] and in experiment [8] were -4.27% (inactive) and 7.9% (inactive), respectively.

Regarding `O=C(NC(C(=O)c1ccccc1)n1ccc(=O)[nH]c1=O)c1ccccc1` (stereo not given), the viability was 98.5% in experiment [1]; 98.5% (inactive) in experiment [3]; 98.8% (inactive) in experiment [4]; 91.2% (inactive) in experiment [5]; 84.4% in experiment [6] (setting [9]); 91.2% in experiment [6] (setting [10]). For the same molecule, the Her2 level in experiment [2] was 99% (inactive). Also, in experiment [6] (H69AR cells + 2 uM doxorubicin), the differential viability (reversal) is 6.79% (inactive). The inhibition is -0.93% (inactive) in experiment [7] and 23.1% (inactive) in experiment [8].

Take `CCCCn1nnc(NC(=O)c2cc3ccccc3o2)n1`: the viability in experiment [1] was 107%; in experiment [3], 107% (inactive); in experiment [4], 119% (inactive); in experiment [5], 81.6% (inactive); in experiment [6] (setting [9]), 90.3%; in experiment [6] (setting [10]), 81.6%. Besides, the Her2 level in experiment [2] is 88.5% (inactive). In addition, the differential viability (reversal) in experiment [6] (H69AR cells + 2 uM doxorubicin) is -8.71% (inactive). Further, the inhibition was 0.13% (inactive) in experiment [7] and 8% (inactive) in experiment [8].

Take `CCOc1ccc(NC(=O)c2ccc3c(c2)N(Cc2ccc(F)cc2)C(=O)CS3=O)cc1` (stereo not given): the viability was 90% in experiment [1]; 90% (inactive) in experiment [3]; 70.4% (inactive) in experiment [4]; 90% (inactive) in experiment [5]; 78.6% in experiment [6] (setting [9]); 90% in experiment [6] (setting [10]). Also, in experiment [2], the Her2 level is 81.5% (inactive). The differential viability (reversal) in experiment [6] (H69AR cells + 2 uM doxorubicin) is 11.4% (inactive). Besides, the inhibition is -1.07% (inactive) in experiment [7] and -0.17% (inactive) in experiment [8].

Consider `COc1cc2c(cc1NC(=O)COC(=O)Cn1cnc3ccccc31)oc1ccccc12`, for which the viability is 92% in experiment [1]; 92% (inactive) in experiment [3]; 64.4% (inactive) in experiment [4]; 80.8% (inactive) in experiment [5]; 96.9% in experiment [6] (setting [9]); 80.8% in experiment [6] (setting [10]). Moreover, the Her2 level in experiment [2] was 89% (inactive). In addition, the differential viability (reversal) in experiment [6] (H69AR cells + 2 uM doxorubicin) was -16.1% (inactive). Also, the inhibition in experiment [7] was -1.87% (inactive); in experiment [8], -3.23% (inactive).

For the molecule `CCS(=O)(=O)Nc1ccc(C(=O)CC2(O)C(=O)Nc3ccccc32)cc1` (stereo not given), the viability in experiment [1] was 105%; in experiment [3], 105% (inactive); in experiment [4], 90.3% (inactive); in experiment [5], 89.5% (inactive); in experiment [6] (setting [9]), 97.3%; in experiment [6] (setting [10]), 89.5%. For the same molecule, in experiment [2], the Her2 level is 91% (inactive). Also, in experiment [6] (H69AR cells + 2 uM doxorubicin), the differential viability (reversal) is -7.81% (inactive). Moreover, the inhibition was -5.87% (inactive) in experiment [7] and 2.13% (inactive) in experiment [8].

As to `O=C(O)c1cccc(S(=O)(=O)N2CCOCC2)c1`, the viability was 118% in experiment [1]; 118% (inactive) in experiment [3]; 95% (inactive) in experiment [4]; 98.9% (inactive) in experiment [5]; 95.5% in experiment [6] (setting [9]); 98.9% in experiment [6] (setting [10]). Also, in experiment [2], the Her2 level was 121% (inactive). The differential viability (reversal) in experiment [6] (H69AR cells + 2 uM doxorubicin) is 3.4% (inactive). Moreover, the inhibition in experiment [7] was -1.37% (inactive); in experiment [8] it was 11.3% (inactive).

`CCOC(=O)C1CCCN(C(=O)c2cc3c(=O)n4cccc(C)c4nc3n2C)C1` (stereo not given): the viability in experiment [1] was 106%; in experiment [3] it was 106% (inactive); in experiment [4] it was 108% (inactive); in experiment [5], 94.3% (inactive); in experiment [6] (setting [9]), 88.4%; in experiment [6] (setting [10]) it was 94.3%. The Her2 level in experiment [2] was 77% (inactive). In addition, the differential viability (reversal) in experiment [6] (H69AR cells + 2 uM doxorubicin) is 5.81% (inactive). Further, the inhibition in experiment [7] was -7.3% (inactive); in experiment [8] it was 2.7% (inactive).

In general, viability refers to a read-out of living cells in per cent, often relative to untreated cells. A word on the inhibition: it is the change of the read-out against control, counted positive when it falls.
